Reference: ChEMBL document CHEMBL6083235, “Synthesis, evaluation and mechanistic insights of novel IMPDH inhibitors targeting ESKAPEE bacteria” (Eur J Med Chem, 2024)
Calls of active or inactive are those of the source. No cut-off for these calls is given here.

test system: Pseudomonas aeruginosa; experiment: Inhibition of Pseudomonas aeruginosa IMPDH delta Bateman domain extracted form Escherichia coli BL21 (DE3)pDIA17 assessed as formation of NADH at 50 uM relative to control; conditions: not given
Summary of the method: (§1)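 Bateman-domain-deleted IMPDH (E. coli or P. aeruginosa), His-tagged, made in E. coli BL21(DE3)/pDIA17. NADH formation at 340 nm, 30 °C, 0.2 mM IMP, 0.4 mM NAD⁺, 0.2 mM MgATP, 2 mM MgCl₂. Buffer: ec Tris-HCl 50 mM pH 9, KCl 100 mM; pa Tris-HCl 50 mM pH 8, KCl 100 mM. Compound 50 μM; % inhibition relative to uninhibited enzyme.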

Compound | inhibition
CC(C)(NC(=O)Nc1ccc(Cl)c([N+](=O)[O-])c1)c1cccc(-c2cn[nH]c2)c1 | 99%
CC(C)(NC(=O)NCc1ccccc1)c1cccc(-c2ccco2)c1 | 6%

target: T1, Inosine-5'-monophosphate dehydrogenase (Pseudomonas aeruginosa (strain ATCC 15692 / DSM 22644 / CIP 104116 / JCM14847 / LMG 12228 / 1C / PRS 101 / PAO1)) (UniProt Q9HXM5); experiment: Non-competitive inhibition of Pseudomonas aeruginosa IMPDH by Lineweaver-Burk plot analysis; conditions: not given
T1 sequence (whole entry): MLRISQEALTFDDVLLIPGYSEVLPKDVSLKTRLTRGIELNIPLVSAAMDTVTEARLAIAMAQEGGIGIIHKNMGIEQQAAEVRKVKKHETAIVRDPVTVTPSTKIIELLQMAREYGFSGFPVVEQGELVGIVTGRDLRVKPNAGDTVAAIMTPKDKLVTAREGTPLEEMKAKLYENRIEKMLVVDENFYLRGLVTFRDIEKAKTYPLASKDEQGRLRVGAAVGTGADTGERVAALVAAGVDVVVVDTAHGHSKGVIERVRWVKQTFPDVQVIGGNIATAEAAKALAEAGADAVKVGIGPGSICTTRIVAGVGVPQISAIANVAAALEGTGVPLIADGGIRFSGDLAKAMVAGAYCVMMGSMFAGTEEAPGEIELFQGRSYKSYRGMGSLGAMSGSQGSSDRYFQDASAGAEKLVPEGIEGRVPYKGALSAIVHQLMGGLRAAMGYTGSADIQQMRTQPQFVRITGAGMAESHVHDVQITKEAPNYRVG
Summary of the method: (§2)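 Steady-state kinetics of P. aeruginosa ΔBateman IMPDH: initial rates (NADH at 340 nm, 30 °C, Tris-HCl 50 mM pH 8, KCl 100 mM) measured across variable IMP at saturating 2 mM NAD⁺, without or with several inhibitor concentrations; data from at least three experiments fitted to Michaelis–Menten and shown as Lineweaver-Burk plots.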

Compound | inhibition
CC(C)(NC(=O)Nc1ccc(Cl)c([N+](=O)[O-])c1)c1cccc(-c2cn[nH]c2)c1 | Active

test system: not listed separately; experiment: Metabolic stability in mouse liver microsomes assessed as recovery in presence of NADPH measured after 120 mins; type: ADME, Microsome; conditions: read-out: Drug recovery

Compound | remaining at 2 h
CC(C)(NC(=O)Nc1ccc(Cl)c([N+](=O)[O-])c1)c1cccc(-c2cn[nH]c2)c1 | > 95%

target: T2, Inosine-5'-monophosphate dehydrogenase (Escherichia coli K-12) (UniProt P0ADG7); experiment: Inhibition of Escherichia coli IMPDH extracted form Escherichia coli BL21 (DE3)pDIA17 assessed as formation of NADH at 50 uM relative to control; conditions: not given
T2 sequence (whole entry): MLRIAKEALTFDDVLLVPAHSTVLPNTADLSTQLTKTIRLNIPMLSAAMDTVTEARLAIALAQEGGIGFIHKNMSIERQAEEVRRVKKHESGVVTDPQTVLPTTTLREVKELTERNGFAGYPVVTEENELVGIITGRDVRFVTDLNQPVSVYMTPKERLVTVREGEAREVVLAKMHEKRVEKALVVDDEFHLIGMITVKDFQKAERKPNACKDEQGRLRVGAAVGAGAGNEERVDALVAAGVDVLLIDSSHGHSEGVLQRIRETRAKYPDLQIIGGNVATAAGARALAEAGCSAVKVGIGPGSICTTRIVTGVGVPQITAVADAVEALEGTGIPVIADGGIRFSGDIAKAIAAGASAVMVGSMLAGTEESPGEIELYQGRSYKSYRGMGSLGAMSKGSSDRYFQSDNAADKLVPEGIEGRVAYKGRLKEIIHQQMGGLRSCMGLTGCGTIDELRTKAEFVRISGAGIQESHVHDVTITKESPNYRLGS
Summary of the method: (§3)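 His-tagged wild-type IMPDH (E. coli, P. aeruginosa or S. aureus) made in E. coli BL21(DE3)/pDIA17, purified by metal-affinity then gel filtration. NADH formation followed at 340 nm, 30 °C, with 0.2 mM IMP, 0.4 mM NAD⁺, 0.2 mM MgATP, 2 mM MgCl₂. Buffers: pa Tris-HCl 50 mM pH 8; ec Tris-HCl 50 mM pH 8, KCl 50 mM; sa Na₂CO₃ 50 mM pH 9.2, KCl 20 mM. Compound at 50 μM; % inhibition vs compound-free activity.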

Compound | inhibition
CC(C)(NC(=O)Nc1ccc(Cl)c([N+](=O)[O-])c1)c1cccc(-c2cn[nH]c2)c1 | 89%

test system: not listed separately; experiment: Inhibition of Pseudomonas aeruginosa IMPDH delta Bateman domain extracted form Escherichia coli BL21 (DE3)pDIA17 assessed as formation of NADH; conditions: read-out: I50
Summary of the method: (§4)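 Bateman-domain-deleted IMPDH (E. coli or P. aeruginosa) from E. coli BL21(DE3)/pDIA17; NADH at 340 nm, 30 °C, 0.2 mM IMP, 0.4 mM NAD⁺, 0.2 mM MgATP, 2 mM MgCl₂; buffers as per variant (ec Tris-HCl pH 9/KCl 100 mM; pa Tris-HCl pH 8/KCl 100 mM). I50 by dose-response logistic fit, at least three experiments.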

Compound | IC50
CC(C)(NC(=O)Nc1ccc(Cl)c([N+](=O)[O-])c1)c1cccc(-c2cn[nH]c2)c1 | 170 nM

test system: Staphylococcus aureus; experiment: Inhibition of Staphylococcus aureus IMPDH extracted form Escherichia coli BL21 (DE3)pDIA17 assessed as formation of NADH at 50 uM relative to control; conditions: not given; summary of the method: as §3

Compound | inhibition
CC(C)(NC(=O)Nc1ccc(Cl)c([N+](=O)[O-])c1)c1cccc(-c2cn[nH]c2)c1 | 93%

test system: not listed separately; experiment: Inhibition of Escherichia coli IMPDH delta Bateman domain extracted form Escherichia coli BL21 (DE3)pDIA17 assessed as formation of NADH; conditions: read-out: I50; summary of the method: as §4

Compound | IC50
CC(C)(NC(=O)Nc1ccc(Cl)c([N+](=O)[O-])c1)c1cccc(-c2cn[nH]c2)c1 | 5510 nM

target: T1, Inosine-5'-monophosphate dehydrogenase (Pseudomonas aeruginosa (strain ATCC 15692 / DSM 22644 / CIP 104116 / JCM14847 / LMG 12228 / 1C / PRS 101 / PAO1)); experiment: Non-competitive inhibition of Pseudomonas aeruginosa IMPDH in presence of 2 mM NAD+ by Michaelis-Menten equation; conditions: not given; summary of the method: as §2

Compound | inhibition
CC(C)(NC(=O)Nc1ccc(Cl)c([N+](=O)[O-])c1)c1cccc(-c2cn[nH]c2)c1 | Active

test system: not listed separately; experiment: Metabolic stability in mouse liver microsomes assessed as recovery in absence of NADPH measured after 120 mins; type: ADME, Microsome; conditions: read-out: Drug recovery

Compound | remaining at 2 h
CC(C)(NC(=O)Nc1ccc(Cl)c([N+](=O)[O-])c1)c1cccc(-c2cn[nH]c2)c1 | > 95%

test system: Escherichia coli; experiment: Inhibition of Escherichia coli IMPDH delta Bateman domain extracted form Escherichia coli BL21 (DE3)pDIA17 assessed as formation of NADH at 50 uM relative to control; conditions: not given; summary of the method: as §1

Compound | inhibition
CC(C)(NC(=O)Nc1ccc(Cl)c([N+](=O)[O-])c1)c1cccc(-c2cn[nH]c2)c1 | 84%
CC(C)(NC(=O)NCc1ccccc1)c1cccc(-c2ccco2)c1 | 1%

test system: Caco-2; experiment: Cytotoxicity against human Caco-2 cells assessed as cell viability at 1 uM measured after 72 hrs by Alamar blue assay; type: toxicity, cell-based; conditions: caco-2, 72 h
Summary of the method: (§5)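 Confluent Caco-2 monolayers (seeded 1.10⁵ cells/cm², 48 h growth; DMEM 25 mM glucose, 10 % FBS, NEAA, 37 °C, 5 % CO₂) exposed 72 h; vehicle 0.1 % DMSO, 0.2 % Triton X-100 as cytotoxic control. Rinsed with PBS, 5 % Alamar Blue in FBS-free medium 30 min at 37 °C; resorufin fluorescence (ex 530/em 570 nm) relative to DMSO. Mean ± SEM, three independent experiments.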

Compound | Activity
CC(C)(NC(=O)Nc1ccc(Cl)c([N+](=O)[O-])c1)c1cccc(-c2cn[nH]c2)c1 | Non-toxic

target: T1, Inosine-5'-monophosphate dehydrogenase (Pseudomonas aeruginosa (strain ATCC 15692 / DSM 22644 / CIP 104116 / JCM14847 / LMG 12228 / 1C / PRS 101 / PAO1)); experiment: Inhibition of Pseudomonas aeruginosa IMPDH extracted form Escherichia coli BL21 (DE3)pDIA17 assessed as formation of NADH at 50 uM relative to control; conditions: not given; summary of the method: as §3

Compound | inhibition
CC(C)(NC(=O)Nc1ccc(Cl)c([N+](=O)[O-])c1)c1cccc(-c2cn[nH]c2)c1 | 97%
CC(C)(NC(=O)NCc1ccccc1)c1cccc(-c2ccco2)c1 | 10%

test system: Caco-2; experiment: Cytotoxicity against human Caco-2 cells assessed as cell viability at 10 uM measured after 72 hrs by Alamar blue assay; type: toxicity, cell-based; conditions: caco-2, 72 h; summary of the method: as §5

Compound | Activity
CC(C)(NC(=O)Nc1ccc(Cl)c([N+](=O)[O-])c1)c1cccc(-c2cn[nH]c2)c1 | Non-toxic

target: Inosine-5'-monophosphate dehydrogenase 2 (Homo sapiens) (UniProt P12268); experiment: Inhibition of human IMPDH2 extracted form Escherichia coli BL21 (DE3)pDIA17 assessed as formation of NADH at 50 uM; conditions: not given
Sequence (P12268 2-514 limits assumed): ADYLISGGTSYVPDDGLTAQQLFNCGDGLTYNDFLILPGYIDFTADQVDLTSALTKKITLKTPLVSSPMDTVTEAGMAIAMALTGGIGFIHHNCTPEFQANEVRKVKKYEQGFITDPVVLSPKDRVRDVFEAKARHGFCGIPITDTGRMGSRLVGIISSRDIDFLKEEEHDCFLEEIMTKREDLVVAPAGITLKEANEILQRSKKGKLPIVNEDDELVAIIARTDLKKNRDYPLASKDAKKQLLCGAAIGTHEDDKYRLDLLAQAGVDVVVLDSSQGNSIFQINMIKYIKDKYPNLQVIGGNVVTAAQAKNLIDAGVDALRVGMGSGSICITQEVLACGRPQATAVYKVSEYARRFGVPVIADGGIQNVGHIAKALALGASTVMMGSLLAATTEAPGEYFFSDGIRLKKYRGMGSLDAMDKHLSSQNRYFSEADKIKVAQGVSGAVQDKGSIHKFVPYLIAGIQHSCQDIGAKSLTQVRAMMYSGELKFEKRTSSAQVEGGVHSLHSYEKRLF

Compound | inhibition
CC(C)(NC(=O)Nc1ccc(Cl)c([N+](=O)[O-])c1)c1cccc(-c2cn[nH]c2)c1 | inactive
CC(C)(NC(=O)NCc1ccccc1)c1cccc(-c2ccco2)c1 | inactive

test system: Mycobacterium tuberculosis; experiment: Inhibition of Mycobacterium tuberculosis TMP kinase using 0.05 dTMP and 0.5 mM MgATP by measuring NADH consumption at 20 uM by coupled spectrophotometric assay; conditions: not given
Summary of the method: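 Recombinant M. tuberculosis TMP kinase; activity at 30 °C by NADH consumption at 340 nm in a pyruvate kinase/lactate dehydrogenase/nucleoside diphosphate kinase coupled assay (2 units each). Medium: 50 mM Tris-HCl pH 7.4, 50 mM KCl, 2 mM MgCl2, 0.2 mM NADH, 1 mM phosphoenolpyruvate. ATP held at 0.5 mM and dTMP at 0.05 mM; compound at 20 μM.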

Compound | inhibition
CC(C)(NC(=O)Nc1ccc(Cl)c([N+](=O)[O-])c1)c1cccc(-c2cn[nH]c2)c1 | inactive

test system: Staphylococcus aureus; experiment: Antibacterial activity against methicillin-resistant Staphylococcus aureus ATCC 43300 assessed as growth inhibition at 32 ug/ml relative to control; type: functional; conditions: not given

Compound | inhibition at 32 µg/mL
CC(C)(NC(=O)Nc1ccc(Cl)c([N+](=O)[O-])c1)c1cccc(-c2cn[nH]c2)c1 | 61.7%
CC(C)(NC(=O)NCc1ccccc1)c1cccc(-c2ccco2)c1 | 0.49%

target: T3, Inosine-5'-monophosphate dehydrogenase (Pseudomonas aeruginosa (strain ATCC 15692 / DSM 22644 / CIP 104116 / JCM14847 / LMG 12228 / 1C / PRS 101 / PAO1), UniProt Q9HXM5); experiment: Inhibition of Pseudomonas aeruginosa IMPDH extracted form Escherichia coli BL21 (DE3)pDIA17 assessed as formation of NADH; conditions: read-out: I50
T3 sequence (Q9HXM5 whole entry): T1 sequence (whole entry)

Compound | IC50
CC(C)(NC(=O)Nc1ccc(Cl)c([N+](=O)[O-])c1)c1cccc(-c2cn[nH]c2)c1 | 130 nM
